Compound activity as filed in PubChem BioAssay.
A selection: hits, their analogues and other compounds. The true share with any hit is near 4.5%.
TAAR1 antagonist: human TAAR1 antagonists, primary screen, Fluo-8 calcium fluorescence, CHO RD-HGA16 cells. Trace amine-associated receptor 1 (Homo sapiens), Q96RJ0. antagonist. inhibition, % at 3 µM. 1.5% of 360,000 active. AID 624466, 2012;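 active = inhibition above a per-plate cutoff, the mean inhibition of test compounds on that plate plus 3 SD, cut at about 49% in these data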;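 also: 0% = DMSO plus EC80 beta-PEA response and 100% = DMSO alone without agonist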
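System: CHO RD-HGA16 cells bearing hTAAR1. Reagent: EC80 β-phenethylamine stimulus. Schedule: seeding 17-24 h prior, 75-min 37 °C, 30-min RT dye loading. Signal: Fluo-8 intracellular calcium dye fluorescence, real-time kinetic reads. Read-out: % inhibition from peak post-agonist over basal fluorescence ratio. Benchmarks: vehicle wells and EC80 agonist wells. Replicates: n of 1.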
GPR7 antag: GPR7 receptor antagonists, primary screen, cell-based, fluorescence, single concentration; 1.1% of 290,000 active; GPR7-expressing cells, fluorescence antagonist assay; inhibition, % at 4.4 µM; Neuropeptides B/W receptor type 1 (Homo sapiens), P48145; AID 1861, 2009; in the data active = inhibition above about 16%, passing the limit was not always enough;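 also: cells stimulated with the agonist NPW; 0% = agonist with vehicle and 100% = vehicle without agonist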
CHO parental Ca: ATP-evoked calcium signal inhibitors, parental CHO, primary screen, counter-screen for OX1R antagonist project, cell-based, fluorescence, Fluo-8 calcium dye; AID 463079, 2010; 0.63% of 330,000 active; inhibition, % at 5.6 µM; parental CHO-K1, ATP-induced calcium, Fluo-8 fluorescence;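 active = inhibition above that plate's mean sample inhibition plus 3 SD, cut at about 26% in these data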;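 also: 0% = ATP-challenged DMSO wells and 100% = DMSO wells without ATP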
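material = parental CHO cells | also added = ATP as calcium-mobilizing challenge | dosing = single point at 5.6 µM | detection = intracellular calcium via Fluo-8 no-wash fluorescent dye | read-out = % inhibition | benchmarks = low control ATP plus DMSO, high control DMSO only | repeats = one well per compound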
TAAR1 ag: human TAAR1 agonists, primary screen, Fluo-8 calcium fluorescence, CHO RD-HGA16 cells. Trace amine-associated receptor 1 (Homo sapiens), Q96RJ0. vehicle wells 0%, saturating PEA agonist 100%. activation, % at 3 µM. 0.99% of 360,000 active. AID 624467, 2012;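 active = activation above the mean activation of all test compounds in the run plus 3 SD, cut at about 38% in these data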
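Benchmarks: low control DMSO, high control PEA (EC100); System: CHO RD-HGA16 cells carrying human TAAR1 plus Gα16; Detection: Fluo-8 fluorescence, 5 s baseline then 140 s kinetic read; Schedule: 17-24 h plating, Fluo-8 75 min 37 °C, 30 min RT; Read-out basis: % activation from peak over basal fluorescence ratio, DMSO-to-PEA scaled.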
OX1R antag-1: antagonists of human orexin 1 receptor (OX1R); 1.8% of 330,000 active; inhibition, % at 6.6 µM; OX1R-expressing cells, FRET antagonist read-out; Orexin/Hypocretin receptor type 1 (Homo sapiens), O43613; AID 485270, 2010; in the data active = inhibition mostly above about 38%, no sharp cut-off; inactive = mostly below about 40%;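 also: 0% = agonist challenge alone and 100% = reference antagonist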
Target sequence (O43613 whole entry, looked up): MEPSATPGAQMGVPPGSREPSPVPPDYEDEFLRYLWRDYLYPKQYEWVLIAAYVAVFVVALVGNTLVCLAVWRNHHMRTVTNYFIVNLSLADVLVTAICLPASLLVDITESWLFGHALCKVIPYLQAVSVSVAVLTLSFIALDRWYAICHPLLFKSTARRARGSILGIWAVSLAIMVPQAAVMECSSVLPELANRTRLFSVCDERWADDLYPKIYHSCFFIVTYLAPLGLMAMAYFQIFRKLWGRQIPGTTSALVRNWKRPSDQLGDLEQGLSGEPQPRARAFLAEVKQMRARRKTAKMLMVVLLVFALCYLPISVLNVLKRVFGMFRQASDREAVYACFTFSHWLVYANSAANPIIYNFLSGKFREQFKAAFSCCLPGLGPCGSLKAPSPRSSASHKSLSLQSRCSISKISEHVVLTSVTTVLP
OX1R antag-2: OX1R (HCRTR1) antagonists, primary screen, fluorescence, CHO/OX1R cells, Fluo-8 calcium, orexin A. Fluo-8 calcium fluorescence. inhibition, % at 5 µM. 0.43% of 330,000 active. AID 434989, 2010;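 active = inhibition above its plate's threshold, mean inhibition of all tested compounds on the plate plus 3 SD, cut at about 37% in these data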;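 also: 0% = orexin A challenge wells and 100% = SB-334867-A antagonist wells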
Active calls of the source: *; · = not tested or not shown.

SMILES | TAAR1 antagonist | GPR7 antag | CHO parental Ca | TAAR1 ag | OX1R antag-1 | OX1R antag-2
CCCC(=O)NC(=S)Nc1cccc(NC(=O)c2ccccc2Cl)c1 | 7 | -3 | -13 | 1 | 17 | -6
CC(C)n1c(NCCc2ccccc2)nc2c1c(=O)n(C)c(=O)n2C | 25 | -9 | 39* | 19 | 27 | 7
O=C(NC1CCCC1)C(c1cccnc1)N(CCc1ccccc1)C(=O)c1ccco1 (centres undefined) | 5 | -2 | 9 | 7 | 57* | -14
CN(C(=O)c1cccc(NC(=O)Cc2ccc(NC(=O)C3CCN(C(=O)CCc4ccccc4)CC3)cc2)c1)C1CC1 | -5 | · | · | -1 | · | ·
OC(c1ccccc1)(c1ccccc1)C1CCN(CCCOc2cccc(C(F)(F)F)c2)CC1 | 36 | · | · | 32 | · | ·
Nc1ccc(-c2nc3cc(N)ccc3o2)cc1 | -9 | -9 | -11 | 0 | 11 | -7
O=c1oc2ccccc2c(O)c1CN1CCCCC1 | 0 | 12 | 1 | 9 | 68* | 7
CCOc1ccc(NC(=O)CN(C)C(=O)c2cc(-c3ccc(OC)cc3)nc3ccccc23)cc1OCC | 56* | · | -11 | 11 | 48 | -14
Cc1cc(C)cc(NC(=O)Cn2ncn3c(cc4ccccc43)c2=O)c1 | 12 | 7 | 18 | 39* | 5 | 8
COCc1c(C(=O)OCc2nc3ccsc3c(=O)[nH]2)oc2ccccc12 | 1 | · | -20 | 1 | 28* | 11
Cc1cc(C)cc(NC(=O)c2ccc(CSc3nnc(C)s3)cc2)c1 | 66* | 10 | -3 | 13 | 8 | -1
COc1ccc(OC)c(-n2c(Cn3c(-c4ccccn4)nc4ccccc43)n[nH]c2=S)c1 | -1 | -5 | -13 | 4 | 59* | 4
O=S(=O)(Nc1c(O)ccc2ccccc12)c1ccccc1 | -27 | · | -27 | 0 | 64* | 6
Cc1cc(C(=O)NC2CCCc3c2cnn3-c2ccc(C)c(C)c2)n(C)n1 (centres undefined) | 7 | 10 | 45* | 2 | 43 | 12
CCS(=O)(=O)NCC(c1ccco1)N1CCN(c2ccccc2F)CC1 (centres undefined) | -19 | -3 | -19 | 1 | 19 | -10
O=C(NCCc1ccccc1F)c1cccc2cccnc12 | 17 | 3 | -24 | 66* | 24 | -43
COCCNC(=S)N(CCc1c(C)[nH]c2ccc(F)cc12)Cc1cccs1 | 32 | 20* | -9 | 9 | 21 | 22
COc1cc(OC)cc(C(=O)N[C@H](C(=O)OCC(=O)N2CCc3ccccc32)C(C)C)c1 | -9 | -2 | -20 | 6 | 15 | -43
S=C(Nc1ccc(Br)cc1)NC1CCCC1 | -1 | -7 | 0 | 15 | 17 | 7
COCC(=O)Nc1nc2ccccc2s1 | 12 | 1 | -3 | 4 | 17 | -17
CS(=O)(=O)Nc1ccc(-c2cnc3cccnn23)cc1 | -23 | · | · | 7 | · | ·
Cc1ccc(OCC(O)CN2CC3(C)CC2CC(C)(C)C3)cc1 (centres undefined) | -5 | -5 | -26 | 6 | 5 | -33
Cc1cccc(NS(=O)(=O)c2nnc(NC(=O)c3ccc(C)c(C)c3)s2)c1 | -1 | -2 | 2 | -2 | 52* | 23
COc1cc(/C=N/n2cnnc2)ccc1OCCOc1ccccc1 | 16 | -15 | 0 | 9 | 25 | -2
COCC(=O)OCC(=O)Nc1cc([N+](=O)[O-])ccc1Cl | -4 | -1 | · | 4 | · | ·
Cc1ccccc1CSCC(=O)c1c(N)n(CC(C)C)c(=O)n(C)c1=O | 41 | 5 | -9 | 29 | 24 | -20
